HCT116 bCat-KO: primary screen for growth suppressors in beta-catenin knockout HCT116 cells (colon tumor, human) | AID 818, 2007 | HCT116 beta-catenin knockout viability, CellTiter-Glo, 60 h; stronger effect = lower value | viability, % at 10 µM | 140,000 compounds, 1.5% hits;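 active = viability at or under a set limit, the compound median less 4 SD, cut at about 6% in these data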
Lung fibro prol: antiproliferative effect on LL 47 fibroblasts – human, LL 47 cells, CellTiter-Glo luminescence, primary screen | LL 47 human lung fibroblast viability, ATP luminescence; stronger effect = lower value | viability, % at 10 µM | 85,000 compounds, 1.1% hits | AID 719, 2007;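 active = viability at or below 50% in the single dose screen; inactive = viability above 50%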;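 also: compound exposure lasted 72 h before the ATP readout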
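Material: human lung fibroblast line LL 47, low passage; Evaluation: viability percentage against median untreated-cell control; Buffer or medium: 15% FBS in IMEM; Incubation: 72 h compound exposure at 37 °C after overnight plating; Dosing: 0.1% DMSO in all compound wells; Measured by: CellTiter-Glo luminescence.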
HCT116 PTEN-null: growth suppression of PTEN-null HCT116, primary screen, cell-based, CellTiter-Glo | 140,000 compounds, 1.2% hits | viability, % at 10 µM | AID 827, 2007 | HCT116 PTEN-null viability, 60 h; stronger effect = lower value;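 active = viability at or below a set limit, 4 SD under the median of all tested compounds, cut at about 3.7% in these data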;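 also: PTEN knockout HCT116 line with beta catenin targeted HCT116 as companion control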
PTK2B oligo ant: antagonists of Pyk2 self-association, primary screen, Q293 cells, FERM NanoBiT luminescence, HTS. Protein-tyrosine kinase 2-beta (Homo sapiens), Q14289. stronger effect = lower value. z-score (the deposit names both 25 µM and 10 µM). 99,000 compounds, 0.83% hits;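 active = Z-score of -3 or lower, scaled per plate to the spread of control and sample wells; inactive = z-score above -3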;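 also: negative z-score means lost luminescence so less FERM oligomerization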
HUVEC prolif 384: inhibitors of HUVEC proliferation, primary screen, cell-based, 384-well. 86,000 compounds, 1.1% hits. CellTiter-Glo luminescence, 72 h; stronger effect = lower value. AID 648, 2007. viability, % at 10 µM (by protocol);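 active = viability at or below 30%; inactive = viability above 30%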
H69AR growth 86K: proliferation blockers of H69AR lung cancer cells, primary screen, cell-based, human, 86K library | 85,000 compounds, 6% hits | AID 598, 2007 | H69AR lung tumor viability, ATP luminescence, 72 h; stronger effect = lower value | viability, % at 10 µM;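 active = viability at or below 40%; inactive = viability above 40%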;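 also: multidrug resistant small cell line overexpressing MRP-1 efflux transporter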
Numbers stand for hits. The full list was thinned out, with hits kept by preference.

Screening CCCc1cn(S(=O)(=O)c2ccc(OC)cc2OC)nc1N returned HCT116 bCat-KO inactive, Lung fibro prol inactive, HCT116 PTEN-null inactive, PTK2B oligo ant inactive, HUVEC prolif 384 inactive and H69AR growth 86K inactive.
COc1ccc2c(C)nc(Nc3nc(C)c(C)c(=O)[nH]3)nc2c1 was read as HCT116 bCat-KO 1.7, Lung fibro prol 13, HCT116 PTEN-null 1.6, PTK2B oligo ant inactive, HUVEC prolif 384 14 and H69AR growth 86K 31.
Screening Cc1cccc(-n2nnnc2SCC(=O)c2cc(C)n(CC3CCCO3)c2C)c1 (stereo not drawn) returned HCT116 bCat-KO inactive, Lung fibro prol inactive, HCT116 PTEN-null inactive, PTK2B oligo ant inactive, HUVEC prolif 384 inactive and H69AR growth 86K inactive.
CCOC(=O)C1=C(c2ccccc2)N=c2s/c(=C\c3cccc(O)c3)c(=O)n2C1c1cccs1 (stereo not drawn) was read as HCT116 bCat-KO 1.5, HCT116 PTEN-null 1.5 and PTK2B oligo ant inactive.
`CC(C)CCn1c(N)c(S(=O)(=O)c2cccs2)c2nc3ccccc3nc21` gave HCT116 bCat-KO inactive, Lung fibro prol inactive, HCT116 PTEN-null inactive, PTK2B oligo ant inactive, HUVEC prolif 384 inactive and H69AR growth 86K 39.7.
For CCc1cccc2c(C#N)cn(CC(=O)NCCOC)c12 the results were HCT116 bCat-KO inactive, Lung fibro prol inactive, HCT116 PTEN-null inactive, PTK2B oligo ant inactive, HUVEC prolif 384 inactive and H69AR growth 86K inactive.
`Cc1nc(Nc2ccc3c(c2)OCCO3)c2oc3ccccc3c2n1` gave HCT116 bCat-KO inactive, Lung fibro prol inactive, HCT116 PTEN-null inactive, PTK2B oligo ant inactive, HUVEC prolif 384 inactive and H69AR growth 86K inactive.
COC(=O)[C@@H]1[C@@H](C#N)C2(c3ccccc3-c3ccccc32)N(c2ccc(Cl)cc2)N1C#N was read as HCT116 bCat-KO inactive, Lung fibro prol 40, HCT116 PTEN-null inactive, PTK2B oligo ant inactive, HUVEC prolif 384 21 and H69AR growth 86K 0.2.
Screening Cc1cccn2c(=O)c3cc(C#N)c(=NC(=O)c4ccc5c(c4)OCO5)n(CC(C)C)c3nc12 returned Lung fibro prol inactive, HUVEC prolif 384 inactive and H69AR growth 86K inactive.
For Cc1ccc(Cn2c(SCC(=O)Nc3cc(C)on3)nc3ccccc3c2=O)cc1 the results were HCT116 bCat-KO inactive, Lung fibro prol 35.9, HCT116 PTEN-null inactive, PTK2B oligo ant inactive, HUVEC prolif 384 inactive and H69AR growth 86K 16.7.
CS(=O)(=O)N1CCC(C(=O)N2CCC(Cc3ccccc3)CC2)CC1 was read as HCT116 bCat-KO inactive, Lung fibro prol inactive, HCT116 PTEN-null inactive, PTK2B oligo ant inactive, HUVEC prolif 384 inactive and H69AR growth 86K inactive.
`Cc1ccc(S(=O)(=O)c2c(N)n(CCC(C)C)c3nc4ccccc4nc23)cc1` gave HCT116 bCat-KO inactive, Lung fibro prol inactive, HCT116 PTEN-null 2.6, PTK2B oligo ant inactive, HUVEC prolif 384 inactive and H69AR growth 86K inactive.
`CS(=O)(=O)c1ccc2nc(NC(=O)Cc3ccccc3)sc2c1` gave Lung fibro prol inactive, HUVEC prolif 384 inactive and H69AR growth 86K inactive.
`N=c1c(C(=O)NCc2ccco2)cc2c(=O)n3ccccc3nc2n1Cc1ccc(Cl)cc1` gave HCT116 bCat-KO inactive, Lung fibro prol inactive, HCT116 PTEN-null inactive, PTK2B oligo ant inactive, HUVEC prolif 384 inactive and H69AR growth 86K 26.
Cc1ccc(CNC(=O)CSc2nc3n[nH]c(C)c3c(=N)n2-c2cccc(C)c2)cc1 was read as HCT116 bCat-KO inactive, Lung fibro prol inactive, HCT116 PTEN-null inactive, PTK2B oligo ant inactive, HUVEC prolif 384 inactive and H69AR growth 86K inactive.
Screening Cc1[nH]c2ccccc2c1/C=N/Nc1ccc([N+](=O)[O-])cc1 returned HCT116 bCat-KO inactive and HCT116 PTEN-null inactive.
For COc1ccc(S(=O)(=O)Nc2ccccc2C)cc1 the results were HCT116 bCat-KO inactive, Lung fibro prol inactive, HCT116 PTEN-null inactive, PTK2B oligo ant inactive, HUVEC prolif 384 inactive and H69AR growth 86K 13.
`Cc1cc(C)cc(C(=O)N2CCC(C(N)=O)CC2)c1` gave HCT116 bCat-KO inactive, Lung fibro prol inactive, HCT116 PTEN-null inactive, PTK2B oligo ant inactive, HUVEC prolif 384 inactive and H69AR growth 86K inactive.
Cc1ncc(CO)c2c1OC(C)(C)OC2 was read as HCT116 bCat-KO inactive, Lung fibro prol inactive, HCT116 PTEN-null inactive, PTK2B oligo ant inactive, HUVEC prolif 384 inactive and H69AR growth 86K inactive.
For CCn1c2ccccc2c2cc(NC(=O)CSc3nnc(-c4ccc(OC)cc4)n3N)ccc21 the results were HCT116 bCat-KO inactive, Lung fibro prol inactive, HCT116 PTEN-null inactive, PTK2B oligo ant inactive, HUVEC prolif 384 inactive and H69AR growth 86K 27.1.
Screening Cc1cccc(-n2nnnc2SCC(=O)c2cc(C)n(Cc3ccco3)c2C)c1 returned HCT116 bCat-KO inactive, HCT116 PTEN-null inactive, PTK2B oligo ant inactive, HUVEC prolif 384 inactive and H69AR growth 86K 7.3.
O=S(=O)(c1cccc(-c2nc3ccccc3s2)c1)N1CCOCC1 was read as HCT116 bCat-KO inactive, Lung fibro prol inactive, HCT116 PTEN-null inactive, PTK2B oligo ant inactive, HUVEC prolif 384 inactive and H69AR growth 86K inactive.
For N=c1c2c(-c3ccccc3)c(-c3ccccc3)n(Cc3ccco3)c2ncn1CCCn1ccnc1 the results were HCT116 bCat-KO 2.2 and HCT116 PTEN-null 2.1.
`CCOC(=O)NC(Nc1nc2ccccc2s1)(C(=O)OCC)C(F)(F)F` (stereo not drawn) gave HCT116 bCat-KO inactive, Lung fibro prol inactive, HCT116 PTEN-null inactive, PTK2B oligo ant inactive, HUVEC prolif 384 inactive and H69AR growth 86K inactive.
For COC(=O)c1ccc(-c2nc(O)c3cnccn23)cc1 the results were HCT116 bCat-KO inactive, Lung fibro prol inactive, HCT116 PTEN-null inactive, PTK2B oligo ant inactive, HUVEC prolif 384 inactive and H69AR growth 86K inactive.
For COc1ccc(/C=N/NC(=O)c2ccc(Cn3cc([N+](=O)[O-])cn3)o2)cc1O the results were HCT116 bCat-KO inactive, HCT116 PTEN-null inactive and PTK2B oligo ant inactive.
For Cc1cnc(C(=O)OCC(=O)N2c3ccccc3NC(=O)C2(C)C)cn1 the results were HCT116 bCat-KO inactive, Lung fibro prol inactive, HCT116 PTEN-null inactive, PTK2B oligo ant inactive, HUVEC prolif 384 inactive and H69AR growth 86K inactive.
Screening FC(F)(F)c1ccc(N2CCN(c3ncnc4c3nnn4Cc3ccccc3)CC2)nc1 returned HCT116 bCat-KO inactive, Lung fibro prol inactive, HCT116 PTEN-null inactive, PTK2B oligo ant inactive, HUVEC prolif 384 inactive and H69AR growth 86K 40.
Screening CCc1ccc2nc(NC(=O)c3cc(C)on3)sc2c1 returned HCT116 bCat-KO inactive, Lung fibro prol inactive, HCT116 PTEN-null inactive, PTK2B oligo ant inactive, HUVEC prolif 384 inactive and H69AR growth 86K 17.3.
For COc1cc(/C=C2\CC/C(=C\c3cc(OC)c(OC)c(OC)c3)C2=O)cc(OC)c1OC the results were HCT116 bCat-KO inactive and HCT116 PTEN-null inactive.
Screening Cc1oc(-c2cccc(Cl)c2)nc1CN1CCCC(C(=O)NCc2ccco2)C1 (stereo not drawn) returned HCT116 bCat-KO inactive, Lung fibro prol inactive, HCT116 PTEN-null inactive, PTK2B oligo ant inactive, HUVEC prolif 384 inactive and H69AR growth 86K inactive.

Source: PubChem
